By inhibition is commonly meant the drop in the measured response relative to a control, in per cent. Usually MIC stands for the smallest concentration in the dilution series that meets the test's criterion for growth inhibition. A lower MIC goes with greater potency.

Active and inactive are the calls of the source.

The test system of data set [1] is Chlamydia trachomatis. The data set is described as follows: Antichlamydial activity against Chlamydia trachomatis L2 serovar VR-902B infected in human HeLa cells assessed as growth inhibition at 50 uM after 24 to 48 hrs by microscopic analysis. Format: functional.
In data set [2] the test system is Chlamydia pneumoniae. The data set is described as follows: Antichlamydial activity against Chlamydia pneumoniae T45 infected in human HeLa cells assessed as growth inhibition at 50 uM after 24 to 48 hrs by microscopic analysis. It counts as functional.
The nature of data set [3]: Cytotoxicity against human HeLa cells assessed as cell viability at 50 uM after 48 hrs by resazurin based fluorescence assay. The conditions noted are these: read-out: Activity.
Data set [4] concerns Yersinia pseudotuberculosis. The data set is described as follows: Antimicrobial activity against Yersinia pseudotuberculosis after 20 hrs. Format: functional. In outline:
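Overnight culture diluted into Mueller Hinton broth containing compound at 100, 50, 25 or 12, incubated 37 °C for 20 h; bacterial growth scored by visual inspection to give minimum inhibitory concentration.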

Data set [5] deals with Yersinia pseudotuberculosis. Briefly: Inhibition of type 3 secretion system in Yersinia pseudotuberculosis by yopE luciferase reporter gene assay. In outline: (§1)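 T3S inhibition in bacterial cultures measured with a yopE luciferase reporter gene. Compound used in two-fold dilutions from 100 to 12,5 at 1% final DMSO. Result given as percent inhibition relative to 1% DMSO-treated controls.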
Background: Reporter assays use an easily measured gene product as a stand-in for the process of interest.

In data set [6] the test system is Chlamydia trachomatis. The data set is described as follows: Antichlamydial activity against Chlamydia trachomatis L2 serovar VR-902B infected in human HeLa cells assessed as growth inhibition at 50 uM after 24 to 48 hrs by microscopic analysis in presence of iron sulfate. Format: functional, organism-based.
Data set [7] is described as follows: Aqueous solubility of the compound. Format: physicochemical. The conditions noted are these: buffer.
Data set [8] concerns Yersinia pseudotuberculosis. The data set is described as follows: Inhibition of phosphatase activity of secreted YopH in Yersinia pseudotuberculosis at 12 to 100 uM by orthogonal assay. The method in brief:
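Orthogonal test of T3S inhibition in bacterial cultures that reads the phosphatase activity of secreted YopH effector protein. Compound used in two-fold dilutions from 100 to 12,5 at 1% final DMSO. Result given as percent inhibition relative to 1% DMSO-treated controls.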

Data set [9] deals with Yersinia pseudotuberculosis. Briefly: Inhibition of type 3 secretion system in Yersinia pseudotuberculosis at 100 uM by yopE luciferase reporter gene assay. The method in brief: as §1

In the case of `Cc1cc(NS(=O)(=O)c2ccc(NC(=O)NCc3ccccc3)cc2)no1`, in data set [1], the inhibition at 50 µM is 18.5%. Besides, the inhibition result in data set [2] was “inactive”. In data set [3], the viability at 48 h, 50 µM is more than 70%. The same compound returned an MIC in [4] of more than 100 µM.

For `Cc1cc(NS(=O)(=O)c2ccc(NC(=S)Nc3ccc(O)cc3)cc2)no1`, the inhibition result in data set [1] was “inactive”. In data set [2], the inhibition at 50 µM stood at 60.8%. Besides, in data set [3], the viability at 48 h, 50 µM is more than 70%. The same compound displayed an MIC in data set [4] of more than 100 µM.

In the case of `Cc1cc(NS(=O)(=O)c2ccc(NC(S)=NCc3ccccc3)cc2)no1`, in data set [1], the inhibition at 50 µM was determined as 26.9%. Also, the inhibition entry in data set [2] is “inactive”. Further, the viability at 48 h, 50 µM in data set [3] was more than 70%. Moreover, the MIC in data set [4] was more than 100 µM.

`Cc1cc(NS(=O)(=O)c2ccc(NC(=S)NC3CCCCC3)cc2)no1`: the inhibition at 50 µM in data set [1] was 26.9%. Further, the inhibition entry in [2] is “inactive”. In [3], the viability at 48 h, 50 µM is more than 70%. For the same compound, the MIC in data set [4] is more than 100 µM.

Regarding `Cc1cc(NS(=O)(=O)c2ccc(NC(=O)Nc3ccc(O)cc3)cc2)no1`, in data set [1], the inhibition at 50 µM is 9.6%. Besides, the inhibition entry in [2] is “inactive”. Further, the viability at 48 h, 50 µM in data set [3] was more than 70%. The compound also came in with an MIC in data set [4] of more than 100 µM.

Take `Cc1cc(NS(=O)(=O)c2ccc(NC(=S)NCc3ccccc3O)cc2)no1`: the inhibition result in data set [1] and in [2] was “inactive” in each case. In addition, the viability at 48 h, 50 µM in data set [3] was more than 70%. Moreover, the MIC in data set [4] was more than 100 µM.

Consider `Cc1cc(NS(=O)(=O)c2ccc(NC(=O)/C=C/c3ccc(C(=O)N/N=C/c4cc(Cl)cc(Cl)c4O)cc3)cc2)no1`, for which the inhibition entry in data set [5] was “Dose-dependent effect”. Moreover, the inhibition at 50 µM in data set [1] was 14.6%. Further, the inhibition entry in data set [2] was “inactive”. In addition, in [3], the viability at 48 h, 50 µM was more than 70%. The same compound displayed an MIC in data set [4] of more than 100 µM.

Consider `CCN(CC)c1ccc(/C=N/NC(=O)c2ccc(S(=O)(=O)Nc3cc(C)on3)cc2)c(O)c1`, for which, in data set [5], the inhibition entry was “Dose-dependent effect”. Moreover, the inhibition at 50 µM in data set [1] is 83%; in data set [2], 100%. The viability at 48 h, 50 µM in data set [3] is more than 70%. For the same compound, the “growth inhibition (GI)” value in data set [6] is “inactive”. The same compound had an MIC in [4] of more than 100 µM.

As for `CCN(CC)c1ccc(/C=N/NC(=O)c2ccc(/C=C/C(=O)Nc3ccc(S(=O)(=O)Nc4cc(C)on4)cc3)cc2)c(O)c1`, the inhibition result in data set [5] is “Dose-dependent effect”. Also, the inhibition at 50 µM worked out at 28% in data set [1] and 22.4% in data set [2]. The solubility entry in [7] is recorded as “Insoluble”. Besides, the MIC in data set [4] was more than 100 µM.

Take `Cc1cc(NS(=O)(=O)c2ccc(NC(=O)NC3CCCCC3)cc2)no1`: the inhibition at 50 µM in [1] is 14.8%. Besides, the inhibition result in [2] was “inactive”. The viability at 48 h, 50 µM in data set [3] is more than 70%. The MIC in data set [4] is more than 100 µM.

For the compound `Cc1cc(NS(=O)(=O)c2ccc(NC(=O)c3sc4cc(Cl)ccc4c3Cl)cc2)no1`, the inhibition result in data set [8] and in data set [9] was “inactive” throughout. For the same compound, the “growth inhibition (GI)” value in data set [6] was “Active”.

`Cc1cc(NS(=O)(=O)c2ccc(C(=O)N/N=C/c3cc(Cl)cc(Cl)c3O)cc2)no1`: the inhibition entry in data set [5] is “Dose-dependent effect”. Further, the inhibition at 50 µM in data set [1] was 24.2%. For the same compound, the inhibition entry in [2] was “inactive”. Besides, in [3], the viability at 48 h, 50 µM was more than 70%. In [4], this compound registered an MIC of more than 100 µM.

Take `Cc1cc(NS(=O)(=O)c2ccc(C(=O)N/N=C/c3cc(Br)cc(Br)c3O)cc2)no1`: in data set [5], the inhibition entry is “Dose-dependent effect”. For the same compound, the inhibition result in data set [9] is “Active”. Besides, the inhibition at 50 µM turned out to be 65.2% in data set [1] and 99.4% in [2]. Also, in data set [3], the viability at 48 h, 50 µM was more than 70%. Moreover, the “growth inhibition (GI)” value in data set [6] is “inactive”. The same compound registered an MIC in data set [4] of more than 100 µM.

Turning to `Cc1cc(NS(=O)(=O)c2ccc(C(=O)N/N=C/c3ccc(O)cc3O)cc2)no1`, the inhibition result in [5] is “Dose-dependent effect”. Also, the inhibition at 50 µM in data set [1] was determined as 47.4%. In addition, the inhibition entry in [2] is “inactive”. Moreover, the viability at 48 h, 50 µM in data set [3] is more than 70%. The compound also showed an MIC in [4] of more than 100 µM.

Consider `Cc1cc(NS(=O)(=O)c2ccc(NC(=O)NCc3ccccc3O)cc2)no1`, for which the inhibition entry in data set [1] and in data set [2] was “inactive” in each case. In data set [3], the viability at 48 h, 50 µM was more than 70%. Moreover, the MIC in data set [4] was more than 100 µM.

Take `Cc1cc(NS(=O)(=O)c2ccc(NC(=O)/C=C/c3ccc(C(=O)N/N=C/c4cccc(F)c4O)cc3)cc2)no1`: in data set [5], the inhibition entry is “Dose-dependent effect”. For the same compound, the inhibition at 50 µM in [1] was 33.4%. In addition, the inhibition result in data set [2] is “inactive”. Moreover, the viability at 48 h, 50 µM in data set [3] is more than 70%. This compound had an MIC in data set [4] of more than 100 µM.

`Cc1cc(NS(=O)(=O)c2ccc(NC(=O)/C=C/c3ccc(C(=O)N/N=C/c4cc(Br)ccc4O)cc3)cc2)no1`: in data set [5], the inhibition entry is “Dose-dependent effect”. Also, in data set [1], the inhibition at 50 µM worked out at 21.5%. In [2], the inhibition result was “inactive”. Moreover, the viability at 48 h, 50 µM in data set [3] was more than 70%. In [4], this compound had an MIC of more than 100 µM.

These data come from ChEMBL document CHEMBL3612039, “Design, synthesis and evaluation of novel polypharmacological antichlamydial agents” (Eur J Med Chem, 2015).
